GSH bead fluor – GSH bead compound fluorescence profile. GSH beads flow cytometry, compound fluorescence 488/530 nm; active compounds read high. actives 0.25% (n = 190,000). fluorescence (KMESF) at 10 µM; in the data active = fluorescence above about 89;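 note: glutathione beads carrying GST-tagged Bcl family fusion proteins plus one bare bead set; values are compound well signal with DMSO vehicle wells as background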
ABCG2 inh – inhibitors of human ABCG2 transporter, ABCB1 counter-screen; Q9UNQ0; IgMXP3 cells, JC-1 efflux, flow cytometry; inhibition, % at 6.6 µM; actives 0.1% (n = 190,000); AID 1325;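 active = inhibition above 80%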;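 note: 0% = DMSO and 100% = nicardipine control wells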
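Assay system – ABCG2 IgMXP3 and barcoded ABCB1 CCRF-Adr cell mix · Input – 3 million cells/mL in well · Reagent – JC-1 fluorescent substrate · Compound – single test compound dose, 6.6 µM final · Timing – 10 min exposure at 25 °C with rotation, no wash · Detection – flow cytometry of retained JC-1 fluorescence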
PKD1 inh – inhibitors of human PKD1 kinase; inhibition, % (concentration not given with the values); PKD1 kinase fluorescence polarization assay; Q15139; actives 0.056% (n = 200,000)
Avidin fluor – avidin bead compound fluorescence profile | Avidin beads, compound fluorescence 488/530 nm, flow cytometry; active compounds read high | fluorescence (KMESF) at 10 µM | actives 0.38% (n = 220,000); in the data active = fluorescence above about 47
ABCB1 inh – human ABCB1 inhibition, ABCG2 as counter-screen; inhibition, % at 6.6 µM; P08183; actives 0.067% (n = 190,000); CCRF-Adr cells, JC-1 efflux, flow cytometry; AID 1326; in the data active = inhibition above about 40%;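 note: 0% = vehicle and 100% = reference inhibitor; higher value means more JC-1 retained so stronger ABCB1 efflux block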
L major viab – Leishmania major promastigote growth inhibition; inhibition, % at 10 µM; AID 1063; Leishmania major promastigotes, resazurin fluorescence viability; actives 9% (n = 200,000);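 note: promastigotes grown with compound for 44 hours at 28 °C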
The depositor's hits bear a star; . = no result shown. This is one part of a sample in which hits are shown more often than they occur. Cut-off read from the data, not from the text of the source, unless noted: active = inhibition above about 50%; inactive = the rest.

SMILES | GSH bead fluor | ABCG2 inh | PKD1 inh | Avidin fluor | ABCB1 inh | L major viab
O=C(NNS(=O)(=O)c1ccccc1[N+](=O)[O-])c1ccccc1[N+](=O)[O-] | 10 | 0 | 5 | 2 | 0 | -6
N#CC1=C(N)Nc2ncnn2C1c1ccccc1 (centres undefined) | 8 | 13 | -2 | 16 | 0 | 57*
Cc1ccccc1C(=O)NNC(=O)c1cc(N)cc([N+](=O)[O-])c1 | 7 | 1 | -9 | 1 | 0 | -2
CCOc1cccc2cc(C(=O)Nc3ccccc3-c3ccccc3)c(=O)oc12 | 8 | 10 | -11 | 5 | -1 | 44
C=CCN(C)CC/C=C1\c2ccccc2CSc2ccccc21 | 11 | -1 | -4 | 23 | 1 | 100*
O=C(NC(Nc1nc2ccc([N+](=O)[O-])cc2s1)(C(F)(F)F)C(F)(F)F)c1ccccc1Cl | 20 | 3 | -5 | 13 | 0 | 100*
Cc1ccc(/C=N/N2CCN(C3c4ccccc4-c4ccccc43)CC2)o1 | . | . | . | 5 | . | .
O=S(=O)(c1ccccc1Cl)N1CCCC1c1nc(-c2ccccc2Cl)no1 (centres undefined) | 16 | 16 | 2 | 16 | 1 | 89*
O=C(NCCO)c1cc([N+](=O)[O-])cc2c1C=Cc1ccccc1O2 | 8 | 5 | 8 | 16 | 1 | 95*
O=c1cc(-c2ccccc2)[nH]n1-c1ccc([N+](=O)[O-])cc1 | 13 | 1 | -7 | 8 | 0 | 0
COc1ccc(C(=O)NCc2nnc(SCC(=O)N3CCc4ccccc43)n2Cc2ccccc2)cc1 | 10 | 17 | -1 | 14 | 1 | 64*
COc1cccc(-n2c(SCC(N)=O)nnc2-c2ccncc2)c1 | 11 | 2 | 0 | 33 | 0 | -4
COCCCNC(=O)c1ccc(N2CCCC2)c(NS(=O)(=O)c2ccc(C)cc2)c1 | 25 | 1 | -4 | 28 | 1 | 4
COc1cccc(/C=N/NC(=O)c2cc3c(OC)cccc3[nH]2)c1O | 4 | -3 | -6 | 7 | -1 | 95*
COc1n[nH]c(C(=O)Nc2nc3ccccc3s2)c1[N+](=O)[O-] | 20 | 0 | 4 | 8 | -1 | 70*
COCCCN=Cc1c(C)[nH]n(-c2ccc(Br)cc2Br)c1=O | 12 | 12 | 6 | 7 | 2 | -3
CC(=O)c1ccc(NC(=O)C2CCC(C)NC2=O)cc1 (centres undefined) | 4 | 0 | -19 | 8 | 0 | -4
CCCC[n+]1ccn(-c2nc3ccccc3nc2[N-]S(=O)(=O)c2cccs2)c1 | . | . | . | 3 | . | .
CN1CCN(c2ccccc2NC(=O)c2ccc(-c3ccc(Cl)cc3Cl)o2)CC1 | 16 | 3 | 12 | 4 | 4 | 99*
CCN(CC(=O)Nc1ccccc1OC)C(=O)COc1ccc2ccccc2c1 | 6 | 0 | -8 | 16 | 1 | -1
Cc1ccc2c(c1)c1c(n2C)-c2[nH]ncc2CC1 | 25 | 5 | -7 | 16 | 0 | 99*
CC(C)c1cc(N2CCN(C(=O)c3ccco3)CC2)n2c(nc3ccccc32)c1C#N | 13 | 3 | 1 | 7 | 5 | 52*
Cc1ccccc1-n1c(SCC(=O)N/N=C/c2sccc2C)nc2ccccc2c1=O | 21 | 4 | -4 | 15 | 2 | 86*
CCN(CC)CCOc1ccc2c(c1)C(=NO)c1cc(OCCN(CC)CC)ccc1-2 | 8 | 0 | 1 | 30 | 0 | 100*
CCOC(=O)c1cc(-c2ccncc2)nc2c1c(C)nn2-c1ccccn1 | 15 | -1 | -10 | 20 | 0 | 100*
SMILES | GSH bead fluor | ABCG2 inh | PKD1 inh | Avidin fluor | ABCB1 inh | L major viab
CCOC(=O)C1=C(C)n2c(s/c(=C/c3cccc([N+](=O)[O-])c3)c2=O)=NC1c1ccc(O)c(OC)c1 (centres undefined) | 31 | 1 | 6 | 6 | 2 | 100*
Cc1cc(C)n(Cc2ccc(NC(=O)c3ccc(COc4ccccc4Br)cc3)cc2)n1 | 15 | 3 | 3 | 27 | 1 | 56*
O=C(c1ccc([N+](=O)[O-])cc1)N1CCSC1c1ccccc1 (centres undefined) | 15 | 20 | 4 | 20 | 0 | 4
O=C(c1ccco1)N1CCN(c2nc3ccccc3n3nnnc23)CC1 | 16 | 6 | 11 | 11 | 1 | -6
O=C1CN2CCC1C/C2=C\c1ccnc2c(Cl)cccc12 (centres undefined) | . | . | . | 9 | . | .
O=C(NCc1ccccc1)C(Cc1ccccc1)NS(=O)(=O)c1cccc2nsnc12 (centres undefined) | 65 | 1 | 1 | 7 | 1 | 93*

Source: PubChem BioAssay (several laboratories)
